Measurements published in ChEMBL document CHEMBL4732060, “Cytotoxic triterpenoid-safirinium conjugates target the endoplasmic reticulum” (Eur J Med Chem, 2021).
The source made the active and inactive calls. No cut-off for these calls is given here.

Key:
[1] = system: HT-29; test: Cytotoxicity against human HT-29 cells assessed as reduction in cell viability measured after 72 hrs by SRB assay; format: functional, cell-based; settings: HT-29, 72 h
[2] = system: A2780; test: Cytotoxicity against human A2780 cells assessed as reduction in cell viability measured after 72 hrs by SRB assay; format: functional, cell-based; settings: A2780, 72 h
[3] = system: A-375; test: Cytotoxicity against human A-375 cells assessed as reduction in cell viability measured after 72 hrs by SRB assay; format: functional, cell-based; settings: A-375, 72 h
[4] = system: MCF7; test: Cytotoxicity against human MCF7 cells assessed as reduction in cell viability measured after 72 hrs by SRB assay; format: functional, cell-based; settings: MCF7, 72 h
[5] = system: NIH3T3; test: Cytotoxicity against mouse NIH3T3 cells assessed as reduction in cell viability measured after 72 hrs by SRB assay; format: cell-based; settings: NIH3T3, 72 h
Outline: (§1)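 Sulforhodamine B assay on human tumour lines A375 (epithelial melanoma), HT29 (colorectal adenocarcinoma), MCF-7 (breast adenocarcinoma), A2780 (ovarian carcinoma) and FaDu (squamous cell carcinoma). Non-malignant NIH 3T3 (mouse fibroblasts) and HEK293 (human embryonic kidney) cells were also tested. EC50 values are given as mean ± standard mean error.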

[6] = system: FaDu; test: Cytotoxicity against human FaDu cells assessed as reduction in cell viability measured after 72 hrs by SRB assay; format: functional, cell-based
[7] = system: HEK293; test: Cytotoxicity against human HEK293 cells assessed as reduction in cell viability measured after 72 hrs by SRB assay; format: ADME, cell-based; settings: HEK293, 72 h
[8] = system: A-375; test: Cytotoxicity against human A-375 cells assessed as reduction in cell viability upto 30 uM measured after 72 hrs by SRB assay; format: functional, cell-based; settings: dose microM <=30, time 72.0 hrs; outline: as §1
[9] = system: HEK293; test: Cytotoxicity against human HEK293 cells assessed as reduction in cell viability upto 30 uM measured after 72 hrs by SRB assay; format: cell-based; settings: hek293, 72 h; outline: as §1
[10] = Drug uptake in human A-375 cells measured after 24 hrs by fluorescence imaging analysis; format: ADME, cell-based; settings: a-375, 24 h
Outline: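 Fluorescence imaging of cells after a prolonged 24 h incubation with compound, to judge entry into the cells.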

[11] = system: HT-29; test: Cytotoxicity against human HT-29 cells assessed as reduction in cell viability upto 30 uM measured after 72 hrs by SRB assay; format: functional, cell-based; settings: dose microM <=30, time 72.0 hrs; outline: as §1
[12] = system: FaDu; test: Cytotoxicity against human FaDu cells assessed as reduction in cell viability upto 30 uM measured after 72 hrs by SRB assay; format: functional, cell-based; settings: dose microM <=30, time 72.0 hrs; outline: as §1
[13] = system: NIH3T3; test: Cytotoxicity against mouse NIH3T3 cells assessed as reduction in cell viability upto 30 uM measured after 72 hrs by SRB assay; format: cell-based; settings: nih3t3, 72 h; outline: as §1
[14] = system: MCF7; test: Cytotoxicity against human MCF7 cells assessed as reduction in cell viability upto 30 uM measured after 72 hrs by SRB assay; format: functional, cell-based; settings: dose microM <=30, time 72.0 hrs; outline: as §1
[15] = system: A2780; test: Cytotoxicity against human A2780 cells assessed as reduction in cell viability upto 30 uM measured after 72 hrs by SRB assay; format: functional, cell-based; settings: dose microM <=30, time 72.0 hrs; outline: as §1

Row | Drug uptake [10] | SMILES | EC50 [1] [µM] | EC50 [2] [µM] | EC50 [3] [µM] | EC50 [4] [µM] | EC50 [5] [µM] | EC50 [6] [µM] | EC50 [7] [µM] | Activity [8] | Activity [9] | Activity [11] | Activity [12] | Activity [13] | Activity [14] | Activity [15]
1 | – | C=C(C)[C@@H]1CC[C@]2(C(=O)N3CCN(C(=O)C4=C(C)C=C(C)N5C[N+](CC)(CC)N=C45)CC3)CC[C@]3(C)[C@H](CC[C@@H]4[C@@]5(C)CC[C@H](OC(C)=O)C(C)(C)[C@@H]5CC[C@]43C)[C@@H]12 | > 30 | 21.6 | 26.2 | 26.3 | 22.4 | > 30 | – | – | – | – | – | – | – | –
2 | – | COc1cccc2c1C(=O)c1c(O)c3c(c(O)c1C2=O)C[C@@](O)(C(=O)CO)C[C@@H]3O[C@H]1C[C@H](N)[C@H](O)[C@H](C)O1 [DOXORUBICIN] | 0.9 | 0.01 | – | 1.1 | 0.4 | – | – | – | – | – | – | – | – | –
3 | – | C=C(C)[C@@H]1CC[C@]2(C(=O)NCCNC(=O)C3=Cc4ccccc4N4C[N+](CC)(CC)N=C34)CC[C@]3(C)C(=CC[C@@H]4[C@@]5(C)CC[C@H](OC(C)=O)C(C)(C)[C@@H]5CC[C@]43C)[C@H]12 | 26.8 | 18.3 | 18.6 | 17.6 | 17.4 | 12.3 | 13.6 | – | – | – | – | – | – | –
4 | – | CC[N+]1(CC)CN2C(=N1)C(C(=O)N1CCN(C(=O)[C@]34CC[C@@H](C)[C@H](C)[C@H]3C3=CC[C@@H]5[C@@]6(C)CC[C@H](OC(C)=O)C(C)(C)[C@@H]6CC[C@@]5(C)[C@]3(C)CC4)CC1)=Cc1ccccc12 | > 30 | 9 | 21.4 | 10.2 | > 30 | 18.3 | – | – | – | – | – | – | – | –
5 | Not Active | CC1=CC(C)=C(C(=O)[O-])C2=N[N+]3(CCOCC3)CN12 | > 30 | > 30 | > 30 | > 30 | > 30 | > 30 | – | inactive | Non-Toxic | inactive | inactive | Non-Toxic | inactive | inactive
6 | – | CC[N+]1(CC)CN2C(=N1)C(C(=O)N1CCN(C(=O)[C@]34CC[C@@H](C(C)=O)[C@@H]3C3=CC[C@@H]5[C@@]6(C)CC[C@H](OC(C)=O)C(C)(C)[C@@H]6CC[C@@]5(C)[C@]3(C)CC4)CC1)=Cc1ccccc12 | 22.2 | 10.9 | 15 | 13.2 | 3 | 13.3 | – | – | – | – | – | – | – | –
7 | Not Active | CC1=CC(C)=C(C(=O)[O-])C2=N[N+]3(CCCCC3)CN12 | > 30 | > 30 | > 30 | > 30 | > 30 | > 30 | – | inactive | Non-Toxic | inactive | inactive | Non-Toxic | inactive | inactive
8 | Not Active | CC[N+]1(CC)CN2C(C)=CC(C)=C(C(=O)[O-])C2=N1 | > 30 | > 30 | > 30 | > 30 | > 30 | > 30 | – | inactive | Non-Toxic | inactive | inactive | Non-Toxic | inactive | inactive
9 | – | CC[N+]1(CC)CN2C(=N1)C(C(=O)NCCNC(=O)[C@]13CC[C@@H](C)[C@H](C)[C@H]1C1=CC[C@@H]4[C@@]5(C)CC[C@H](OC(C)=O)C(C)(C)[C@@H]5CC[C@@]4(C)[C@]1(C)CC3)=Cc1ccccc12 | 22.1 | 11.2 | 13.8 | 11.7 | 3.6 | 10.2 | – | – | – | – | – | – | – | –
10 | – | CCN(CC)c1ccc2c(-c3ccccc3C(=O)O)c3ccc(=[N+](CC)CC)cc-3oc2c1 [RHODAMINE] | > 30 | > 30 | > 30 | > 30 | > 30 | > 30 | > 30 | – | – | – | – | – | – | –
11 | Not Active | CC1=CC(C)=C(C(=O)[O-])C2=N[N+]3(CCCC3)CN12 | > 30 | > 30 | > 30 | > 30 | > 30 | > 30 | – | inactive | Non-Toxic | inactive | inactive | Non-Toxic | inactive | inactive
12 | Not Active | CC1=CC(C)=C(C(=O)[O-])C2=N[N+]3(CCN(C)CC3)CN12 | > 30 | > 30 | > 30 | > 30 | > 30 | > 30 | – | inactive | Non-Toxic | inactive | inactive | Non-Toxic | inactive | inactive
13 | – | CC[N+]1(CC)CN2C(=N1)C(C(=O)N1CCN(C(=O)[C@]34CCC(C)(C)C[C@H]3C3=CC[C@@H]5[C@@]6(C)CC[C@H](OC(C)=O)C(C)(C)[C@@H]6CC[C@@]5(C)[C@]3(C)CC4)CC1)=Cc1ccccc12 | 26.2 | 21.4 | 21.4 | 19.8 | 18.4 | 18.1 | – | – | – | – | – | – | – | –
14 | – | C=C(C)[C@@H]1CC[C@]2(C(=O)N3CCN(C(=O)C4=Cc5ccccc5N5C[N+](CC)(CC)N=C45)CC3)CC[C@]3(C)C(=CC[C@@H]4[C@@]5(C)CC[C@H](OC(C)=O)C(C)(C)[C@@H]5CC[C@]43C)[C@H]12 | 27 | 14.1 | 20.8 | 18.1 | > 30 | 28.2 | 16.5 | – | – | – | – | – | – | –
15 | Not Active | CCCCCCCCCCCC[N+]1(CCCCCCCCCCCC)CN2C(C)=CC(C)=C(C(=O)[O-])C2=N1 | > 30 | > 30 | > 30 | > 30 | > 30 | > 30 | – | inactive | Non-Toxic | inactive | inactive | Non-Toxic | inactive | inactive
16 | Not Active | CCCCCC[N+]1(CCCCCC)CN2C(C)=CC(C)=C(C(=O)[O-])C2=N1 | > 30 | > 30 | > 30 | > 30 | > 30 | > 30 | – | inactive | Non-Toxic | inactive | inactive | Non-Toxic | inactive | inactive
17 | – | CC[N+]1(CC)CN2C(=N1)C(C(=O)NCCNC(=O)[C@]13CC[C@@H](C(C)=O)[C@@H]1C1=CC[C@@H]4[C@@]5(C)CC[C@H](OC(C)=O)C(C)(C)[C@@H]5CC[C@@]4(C)[C@]1(C)CC3)=Cc1ccccc12 | > 30 | 20.8 | 16.6 | 15.7 | 21.3 | 16.1 | – | – | – | – | – | – | – | –
18 | – | CC[N+]1(CC)CN2C(=N1)C(C(=O)NCCNC(=O)[C@]13CCC(C)(C)C[C@H]1C1=CC[C@@H]4[C@@]5(C)CC[C@H](OC(C)=O)C(C)(C)[C@@H]5CC[C@@]4(C)[C@]1(C)CC3)=Cc1ccccc12 | 25 | 24.2 | 19 | 21.8 | 28.5 | 27.1 | – | – | – | – | – | – | – | –
19 | Not Active | CC1=CC(C)=C(C(=O)[O-])C2=N[N+](C)(C)CN12 | > 30 | > 30 | > 30 | > 30 | > 30 | > 30 | – | inactive | Non-Toxic | inactive | inactive | Non-Toxic | inactive | inactive
20 | Not Active | CCCCCCCC[N+]1(CCCCCCCC)CN2C(C)=CC(C)=C(C(=O)[O-])C2=N1 | > 30 | > 30 | > 30 | > 30 | > 30 | > 30 | – | inactive | Non-Toxic | inactive | inactive | Non-Toxic | inactive | inactive

Row | SMILES | Drug uptake [10] | EC50 [1] [µM] | EC50 [2] [µM] | EC50 [3] [µM] | EC50 [4] [µM] | EC50 [5] [µM] | EC50 [6] [µM] | EC50 [7] [µM] | Activity [8] | Activity [9] | Activity [11] | Activity [12] | Activity [13] | Activity [14] | Activity [15]
21 | CC[N+]1(CC)CN2C(=N1)C(C(=O)[O-])=Cc1ccccc12 | Not Active | – | – | – | – | – | – | – | – | – | – | – | – | – | –
